From PubChem
MITF act = activators of MITF-driven TRPM1 promoter activity in SK-MEL-5 cells. activation, % at 12.5 µM. SK-MEL-5 TRPM1-promoter luciferase, 24 h; % of positive control, neutral wells = 0. 300,000 tested, 0.75% active. AID 588334;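 active = mean activation of at least 80% with every replicate also reaching 80%; inconclusive = mean reaches 80% but some replicate falls short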
Wnt act = activators of Wnt/beta-catenin signaling; Wnt/beta-catenin reporter cell assay, activator, plate reader; activation, % at 9.35 µM; 300,000 tested, 1.2% active; in the data active = activation above about 30%, passing the limit was not always enough; inconclusive = no clear call, values can overlap the other calls
HSF-1 act = increases HSF-1 driven luciferase reporter signal; NIH3T3-HGL HSF-1 luciferase reporter, MG132, 8 h; 100% = twice DMSO control signal; activation, % at 9 µM; 300,000 tested, 1.7% active; AID 504408;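 active = mean replicate activation of at least 50% with a set share of replicates each reaching 50%; inconclusive = only one of those two conditions met; inactive = mean below 50% and too few replicates reaching it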
SR-BI uptake up = SR-BI HDL lipid transfer activation. CHO ldlA[mSR-BI] cells, DiI-HDL uptake fluorescence, 3 h; 100 = double the neutral-control signal. AID 504775. activation, % at 12.5 µM. 320,000 tested, 0.096% active;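 active = mean replicate activation of at least 60% and every replicate at or above 60%; inconclusive = mean or all-replicate condition met, but not both; inactive = mean below 60% and not all replicates reaching 60%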
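Material: SR-BI-overexpressing, LDLR-lacking CHO cells; schedule: compound exposure 3 h, 37 °C; reagent: DiI-labelled HDL at 10 µg/mL final; technique: bottom-read fluorescence, 550/595 nm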
SR-BI HDL uptake = inhibitors of mouse SR-BI mediated HDL lipid uptake; ldlA[mSR-BI] CHO cells, DiI-HDL uptake fluorescence, 3 h; inhibition, % at 12.5 µM; AID 488896; Q61009; 320,000 tested, 0.96% active;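 active = mean replicate inhibition of at least 70% and a set share of replicates each scoring 70 or more; inconclusive = meets just one of the two criteria; inactive = fails both criteria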
Target sequence (Q61009 whole entry, looked up): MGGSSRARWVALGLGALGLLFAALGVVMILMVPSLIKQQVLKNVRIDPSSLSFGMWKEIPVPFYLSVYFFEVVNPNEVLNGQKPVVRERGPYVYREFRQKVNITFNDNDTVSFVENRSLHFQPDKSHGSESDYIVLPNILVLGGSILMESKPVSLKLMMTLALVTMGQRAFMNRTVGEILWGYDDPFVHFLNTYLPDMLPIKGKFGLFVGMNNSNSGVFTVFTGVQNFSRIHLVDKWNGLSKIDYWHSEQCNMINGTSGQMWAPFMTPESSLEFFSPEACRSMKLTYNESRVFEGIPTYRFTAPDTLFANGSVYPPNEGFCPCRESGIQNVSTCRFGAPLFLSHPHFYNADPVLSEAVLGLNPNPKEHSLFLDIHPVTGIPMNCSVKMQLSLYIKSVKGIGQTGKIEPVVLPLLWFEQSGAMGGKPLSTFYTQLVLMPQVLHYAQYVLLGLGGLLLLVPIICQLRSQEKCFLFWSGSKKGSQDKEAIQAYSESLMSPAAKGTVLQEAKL
Large screens that a line does not name were inactive; ! = a repeat was not active. Sampled rows, rich in hits. Any-hit rate of the full collection: about 3.6%.

O=C(N/N=C/C(Br)=C/c1ccccc1)c1ccccc1F	HSF-1 act 250
Cc1ccccc1N(C(=O)c1csnn1)C(C(=O)NC(C)(C)C)c1ccncc1 (configuration not stated)	HSF-1 act 93
CCSc1nnc(Nc2ccc(C)cc2)s1	MITF act 88.6 (no result: Wnt act)
O=C(O)c1cccc(S(=O)(=O)Nc2cccc3ccccc23)c1	none (no result: SR-BI uptake up, SR-BI HDL uptake)
O=C(NNC(=O)c1ccc(O)cc1O)c1ccc(Cl)cc1	none (no result: Wnt act)
CCCc1cc(NCCCn2ccnc2)n2nc(C)c(-c3ccccc3)c2n1	Wnt act 32
c1cncc(C2SCCCS2)c1	none (no result: MITF act, HSF-1 act, SR-BI uptake up, SR-BI HDL uptake)
COc1ccc(/C(C)=N/NC(=O)c2cccc(S(=O)(=O)N3CCCC3)c2)c(O)c1	SR-BI HDL uptake 103
CCOC(=O)N1N=C(CC)CC1(O)C(F)(F)F (configuration not stated)	Wnt act 34
FC(F)(F)c1ccccc1CN1CCCc2nc(-c3ccccc3)ccc21	none (no result: MITF act, HSF-1 act, SR-BI uptake up, SR-BI HDL uptake)
O=S(=O)(/N=C(/NC(=S)Nc1ccccc1)c1ccccc1)c1ccc(Cl)cc1	MITF act 112
CCOc1ccc(NC(=O)c2ccc(F)cc2F)cc1	MITF act 92.9, Wnt act 41.4
Cc1ccc(NC(=O)C2(C)CCN2C(=O)Cc2ccccc2Cl)cc1C (configuration not stated)	none (no result: MITF act, HSF-1 act, SR-BI uptake up, SR-BI HDL uptake)
CCCOc1ccc(NC(=O)C2CC(=O)N/C(=N/N=C(C)/C=C/c3ccc(N(C)C)cc3)S2)cc1 (configuration not stated)	SR-BI HDL uptake 82 (no result: Wnt act)
O=C(OCc1ccc(COC(=O)c2cccnc2Cl)cc1)c1cccnc1Cl	none
Cc1ccc(/C=C2\Sc3ccccc3C2=O)s1	Wnt act 72
Nc1ccc(-c2nnc(-c3ccc(N)cc3)o2)cc1	MITF act 99, Wnt act 35
Cc1ccccc1C(=O)N[C@H](C(=O)N1CCC[C@H]1C(=O)NC1CCCC1)C1CCCCC1	none (no result: MITF act, HSF-1 act, SR-BI uptake up, SR-BI HDL uptake)
CCCN1CCN(CCCNC(=O)CCn2nc(-c3ccccc3)ccc2=O)CC1	none
CC1=Nc2ccccc2/C1=C/c1nc(-c2ccc(C)s2)oc1O	HSF-1 act 58, SR-BI HDL uptake 103
CCOC(=O)Cn1cc(/C=C/[N+](=O)[O-])c2ccccc21	none
O=C(O)Cn1nnc2ccccc21	none
Cc1ccc(-c2nc(N/N=C/c3cccnc3)c3ccccc3n2)cc1	none (no result: Wnt act)
C#CCNC(=O)C[C@H]1C[C@@]2(C(=O)OC)C(=C[C@H](C(C)(C)C)O[C@@H]2C)N(Cc2ccccc2)C1=O	none (no result: MITF act, HSF-1 act, SR-BI uptake up, SR-BI HDL uptake)
CCOc1ccccc1NC(=O)/C=C/c1ccccc1[N+](=O)[O-]	SR-BI HDL uptake 82 (no result: Wnt act)
COc1cccc(CNc2ccc(Br)cn2)c1O	HSF-1 act 272 (no result: Wnt act)
COc1ccc(-c2csc(Nc3cc(C)ccn3)n2)cc1OC	none (no result: SR-BI uptake up, SR-BI HDL uptake)
CCOc1ccccc1CNC(=O)c1nn(C)c2c1CS(=O)(=O)c1ccccc1-2	SR-BI HDL uptake 88.2
Cc1ccc(-n2sc3cc(F)ccc3c2=O)c(C)c1	none (no result: MITF act, HSF-1 act, SR-BI uptake up, SR-BI HDL uptake)
CC(=O)OCC(=O)C1(O)CCC2C3CC(C)C4=CC(=O)C=CC4(C)C3C(O)CC21C (configuration not stated)	none (no result: MITF act, HSF-1 act, SR-BI uptake up, SR-BI HDL uptake)
Cc1noc(C)c1S(=O)(=O)Nc1ccc2c(c1)C(=O)N([C@H](C)CO)C[C@H](C)[C@@H](CN(C)C(=O)CCCN(C)C)OCCCC[C@@H](C)O2	none (no result: MITF act, HSF-1 act, SR-BI uptake up, SR-BI HDL uptake)
Nc1ccc(C(=O)OCc2nc3ccccc3s2)cc1	none
COc1ccccc1-c1cc(C(=O)NC2CCCC2)no1	none
CCN(CC)CCCNC(=O)c1ccc2c3n(nc2c1)-c1ccc(Cl)cc1CO3	MITF act 114
O=[N+]([O-])c1ccc(NC(=S)N2CCN(c3ccccc3)CC2)cc1	SR-BI uptake up 75
COc1ccc(OCc2cc(C(=O)N3C[C@H]4CC[C@H]3C4)no2)c(Cl)c1	MITF act 84
COc1cccc(/C=C/C(=O)NNC(=O)c2ccccc2)c1OC	Wnt act 34 (no result: HSF-1 act)
Cc1ccc(C(=O)NCc2ccc(F)cc2)s1	none (no result: MITF act)
Cc1cc(C)nc(NC(=S)NC(=O)c2ccccc2F)n1	none (no result: MITF act, SR-BI uptake up, SR-BI HDL uptake)
COc1ccc(CNc2nc3nc(C)cc(C)n3n2)cc1	none
CC(C)C[C@@H](CNCC(=O)[C@H](Cc1ccccc1)NC(=O)c1[nH]cnc1C(=O)N[C@H](CN)CC(C)C)NC(=O)c1nc[nH]c1C(=O)N[C@@H](CC(=O)O)C(=O)O	none (no result: HSF-1 act)
Cc1cc(N2CCN(C(=O)OC(C)(C)C)C[C@H]2C)ccc1N1CCS(=O)(=O)CC1	none (no result: MITF act, HSF-1 act, SR-BI uptake up, SR-BI HDL uptake)
Cc1ccc(/C=N/Nc2cccc3cccnc23)c(O)c1	HSF-1 act 68.3
Cc1cc(C)n2nc(SCC(=O)NC3(C#N)CCCCC3)nc2n1	none (no result: MITF act, HSF-1 act, SR-BI uptake up, SR-BI HDL uptake)
COc1ccc(-c2cc(C(=O)N3CCCCCC3)no2)cc1	HSF-1 act 60
Cc1ccc(S(=O)(=O)NN2CCCCCC2)cc1	none (no result: MITF act, HSF-1 act, SR-BI uptake up, SR-BI HDL uptake)
CC(C)N(Cc1nccn1C)C(=O)CCc1nnc(CCCc2ccccc2)o1	Wnt act 69.0
Cc1ccc(C)c(NC(=O)c2cc(-c3cc(C)c(C)cc3O)n[nH]2)c1	MITF act 100
COc1cc(-c2cc(NC(C)=O)c3ncc(-c4ccc(F)cc4)n3c2)cc(OC)c1OC	none (no result: MITF act, HSF-1 act, SR-BI uptake up, SR-BI HDL uptake)
O=C(NCC1CCCO1)c1cc(-c2ccc(Cl)cc2Cl)on1 (configuration not stated)	Wnt act 36.6 (no result: MITF act)
N#C/C(=C\C=C\c1ccccc1[N+](=O)[O-])C(=O)NC1CCCCC1	HSF-1 act 82 (no result: Wnt act)
COC(=O)C1=C(C)N(Cc2ccccc2C(F)(F)F)C(=NCc2ccccc2)NC1c1ccc(Cl)cc1 (configuration not stated)	none (no result: MITF act, HSF-1 act, SR-BI uptake up, SR-BI HDL uptake)
O=C(C(=O)N1CCN(S(=O)(=O)c2cccc(C(F)(F)F)c2)CC1)c1cccc(C(F)(F)F)c1	none (no result: MITF act, HSF-1 act, SR-BI uptake up, SR-BI HDL uptake)
CC(=O)Nc1nnc(SCC(=O)c2ccc(F)cc2)s1	HSF-1 act 103.6
CC(=O)Nc1nc(C)c(-c2csc(Nc3ccccn3)n2)s1	Wnt act 52!
COc1ccc(-c2nn(-c3ccccc3)cc2/C=N/NC(=O)c2cccc(S(=O)(=O)Nc3ccccc3Cl)c2)cc1	SR-BI HDL uptake 80.2
COc1cc(Cl)ccc1OCc1cc(C(=O)N2CCCCCC2)no1	none
C[C@@H]1CN(c2ccc(N3CCNC[C@@H]3C)cc2C#N)CCN1Cc1ccccc1	none (no result: MITF act, HSF-1 act, SR-BI uptake up, SR-BI HDL uptake)
N#C/C(=C\c1cccs1)C(=O)NCC1CCCO1 (configuration not stated)	Wnt act 38.9 (no result: MITF act)
COC(=O)c1nnn(CC(=O)NC(=O)Nc2ccc(F)cc2)c1C(=O)OC	HSF-1 act 54.7
CNC(=O)c1nnsc1S(=O)(=O)c1ccc(Cl)cc1	HSF-1 act 158.1
O=C(NCc1ccccc1)c1cc(C2CCCCN2S(=O)(=O)c2cccs2)on1 (configuration not stated)	none (no result: MITF act, HSF-1 act, SR-BI uptake up, SR-BI HDL uptake)
